Legend:
Type in all cases: functional
[1] = tested on: Panel (Carcinoma cell lines); assay: Mean graph midpoint growth inhibition of human cancer cell lines
In short: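 Mean graph midpoint: the average GI50 across all human cancer cell lines successfully tested (~55) in the NCI screen. Values below or above the 10^-4 to 10^-8 M test range were set to the minimum (10^-8 M) or maximum (10^-4 M) concentration screened.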

COLO 205 = assay: Cytotoxicity against colon […] cell lines; details: Homo sapiens
In short: (§1)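 NCI human tumor cell line screen. Growth inhibition was read across a test range of 10^-4 to 10^-8 M. GI50 is the concentration giving 50% growth inhibition.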

DU-145 = assay: Cytotoxicity against prostate DU-145 cell lines; details: Homo sapiens; in short: as §1
SF-295 = assay: Cytotoxicity against CNS SF-295 cell lines; details: Homo sapiens; in short: as §1
LOX IMVI = assay: Cytotoxicity against melanoma LOXIMVI cell lines; details: Homo sapiens; in short: as §1
OVCAR-5 = assay: Cytotoxicity against ovarian OVCAR-5 cell lines; details: Homo sapiens; in short: as §1
MDA-MB-435 = assay: Cytotoxicity against breast MDA-MB-435 cell lines; details: Homo sapiens; in short: as §1
CCRF-CEM = assay: Cytotoxicity against leukemia CCRF-CEM cell lines; details: Homo sapiens; in short: as §1
SN12C = assay: Cytotoxicity against renal SN12C cell lines; details: Homo sapiens; in short: as §1
NCI-H23 = assay: Cytotoxicity against lung NCI-H23 cell lines; details: Homo sapiens; in short: as §1

Row | SMILES | MGM [1] [µM] | GI50 (COLO 205) [nM] | GI50 (DU-145) [nM] | GI50 (SF-295) [nM] | GI50 (LOX IMVI) [nM] | GI50 (OVCAR-5) [nM] | GI50 (MDA-MB-435) [nM] | GI50 (CCRF-CEM) [nM] | GI50 (SN12C) [nM] | GI50 (NCI-H23) [nM]
1 | Cc1ccc(/N=C2\C(=O)C3=C(OC(C)(C)CC3)c3ccccc32)cc1 | 0.89 | 1800 | 1760 | 1260 | 300 | 2030 | 190 | 2560 | 460 | 920
2 | COc1ccc(/N=C2\C(=O)C3=C(OC(C)(C)CC3)c3ccccc32)cc1 | 1.15 | 1020 | 870 | 880 | 890 | 12300 | 96 | 1540 | 900 | 1170
3 | CC1(C)CCC2=C(O1)c1ccccc1/C(=N/c1ccc([N+](=O)[O-])cc1)C2=O | 15.5 | 16800 | 16800 | 14900 | 7590 | 14500 | 15800 | 19600 | 15900 | 18300
4 | CC1(C)CCC2=C(O1)c1ccccc1/C(=N/c1ccccc1)C2=O | 1.17 | 1550 | 1560 | 1860 | 220 | 1810 | 200 | 1550 | 1120 | 1230
5 | CC1(C)CCC2=C(O1)c1ccccc1C(=O)C2=O [LAPACHONE] | 1.12 | 1780 | 1740 | 1540 | 310 | 1820 | 21400 | 1410 | 1450 | 760

Source: ChEMBL document CHEMBL1134690, “Preparation and cytotoxicity toward cancer cells of mono(arylimino) derivatives of beta-lapachone” (2001)
